Compound activity deposited in PubChem BioAssay by Johns Hopkins Ion Channel Center.
A selection: hits, their analogues and other compounds. The true share with any hit is near 3.5%.
MrgX1 allo act: human MrgX1 positive allosteric modulation, primary screen; hit rate 0.63% among 310,000; B-score at 10 µM; MrgX1-HEK293, Fluo-4 calcium flux, FDSS; stronger effect = higher value; AID 588675;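 active = plate-corrected calcium response at least 3 library SD above typical, normal starting fluorescence, not activating the receptor alone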;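 also: compound read alongside a low EC10 to EC30 dose of BAM8-22 agonist; peak minus trough fluorescence over baseline measured at the second addition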
Target sequence (Q96LB2 whole entry, looked up): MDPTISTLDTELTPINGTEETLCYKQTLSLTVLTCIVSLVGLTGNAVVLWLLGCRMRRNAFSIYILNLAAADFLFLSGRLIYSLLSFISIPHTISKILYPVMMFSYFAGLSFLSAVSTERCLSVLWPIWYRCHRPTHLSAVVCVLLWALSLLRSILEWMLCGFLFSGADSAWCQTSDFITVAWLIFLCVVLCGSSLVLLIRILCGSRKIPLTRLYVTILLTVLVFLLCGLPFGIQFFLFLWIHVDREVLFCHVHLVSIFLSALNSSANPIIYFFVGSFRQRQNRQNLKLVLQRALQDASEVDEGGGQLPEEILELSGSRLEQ
MrgX1 ag: agonists of human MrgX1 receptor. Q96LB2. MrgX1-HEK293 cells, Fluo-4 calcium fluorescence, agonist mode; stronger effect = higher value. B-score at 10 µM. hit rate 0.44% among 310,000. AID 588627;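 active = calcium response B-score plate-corrected fluorescence ratio at least 3 library SD, with starting fluorescence B-score inside 5 SD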
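Material: HEK293 cells stably expressing human MrgX1 receptor | Quantity: 15,000 cells per well | Times: Cells plated overnight, dye loaded 0.5 h 37 °C, 0.5 h room temperature | Measured by: Kinetic Fluo-4 NW fluorescence of intracellular calcium | Control set: Positive and negative controls per plate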
RGS4 act: RGS4 potentiation or activation; HEK293 M3R/inducible RGS4, carbachol calcium flux Fluo4; stronger effect = lower value; B-score at 10 µM; AID 463111; hit rate 0.92% among 310,000;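 active = B-score of the integrated calcium signal more than 4 SD below the library mean, with starting fluorescence not abnormally high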;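 also: negative B-score means reduced calcium response which marks RGS4 activation or potentiation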
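test system = M3R-expressing HEK293 line, RGS4 induced by doxycycline | probe or stimulus = carbachol at ECmax as muscarinic agonist stimulus | timing = dye loading 30 min 37 °C, buffer rest 30 min RT | signal = calcium dye Fluo4 fluorescence | evaluation = B score from integrated fluorescence ratio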
MrgX1 antagonist: human MrgX1 receptor antagonism, primary screen | Q96LB2 | MRGX1-HEK293 calcium flux, Fluo-4, BAM8-22 antagonism; stronger effect = lower value | B-score at 10 µM | hit rate 1.3% among 310,000;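 active = calcium-response B-score plate-corrected more than 3 library SD below zero, starting fluorescence within 5 deviations, no agonist response on first addition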;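 also: peak minus trough fluorescence over baseline after final BAM8-22 challenge near maximal dose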
RGS4 block: human RGS4 inhibition; P49798; HEK293 M3R/RGS4 inducible, Fluo-4 calcium flux; stronger effect = higher value; triggered by carbachol at its EC20; B-score at 10 µM; hit rate 0.45% among 310,000;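 active = B-score, a plate-corrected calcium signal, over three deviations above library mean, with baseline fluorescence within five deviations of library mean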;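 also: RGS4 expression induced by doxycycline in cells with stable M3 receptor; B-score is computed from the integrated fluorescence ratio over baseline after carbachol; higher B-score means a larger calcium signal and so more RGS4 inhibition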
Target sequence (P49798 whole entry, looked up): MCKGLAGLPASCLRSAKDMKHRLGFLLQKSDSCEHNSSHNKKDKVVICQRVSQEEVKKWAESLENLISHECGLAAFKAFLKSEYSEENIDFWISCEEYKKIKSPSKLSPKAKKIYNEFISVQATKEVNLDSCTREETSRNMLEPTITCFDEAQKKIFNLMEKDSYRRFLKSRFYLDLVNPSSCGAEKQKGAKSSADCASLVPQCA
MrgX1 ant reconf: human MrgX1 receptor antagonism, re-confirmation screen; shares compounds with MrgX1 antagonist; MrgX1-HEK293, BAM8-22 calcium flux, Fluo-4; stronger effect = lower value; remaining BAM8-22 calcium response % of control (stronger effect = lower value), % at 10 µM; hit rate 19% among 2,300; AID 602420;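 active = remaining agonist calcium response no higher than 100% minus 3 SD of agonist-only control wells, with starting fluorescence near control levels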;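 also: agonist BAM8-22 given at a near maximal EC90 to ECmax level; peak minus minimum fluorescence divided by baseline after agonist addition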
HEK293 Ca flux: activity in parental HEK293 cells lacking MrgX1 | shares compounds with MrgX1 antagonist | Fluo-4 calcium fluorescence, FDSS | fluorescence ratio F(max-min)/F0 at 10 µM | hit rate 2% among 4,000 | AID 624111;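 active = duplicate-averaged calcium fluorescence ratio at least three times the standard deviation of buffer wells, a nonspecific response in parental cells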
HEK293 Ca counter: activity in parental HEK293 cells without MrgX1. shares compounds with MrgX1 antagonist. parental HEK293 calcium flux, Fluo-4 fluorescence ratio; stronger effect = higher value. fluorescence ratio F(max-min)/F0 at 10 µM. hit rate 0.4% among 4,000. AID 624114;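 active = calcium fluorescence ratio, averaged over duplicates, at least 3 SD of the buffer-well ratio, meaning a nonspecific response in receptor-free cells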;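 also: untransfected parental HEK293 lacking MrgX1 used as counterscreen for MrgX1 allosteric activators; fluorescence change taken during the second addition on a kinetic imager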
HEK293 Ca cntr2: counter-screen for MrgX1 activators: effect in parental HEK293 cells | hit rate 8.7% among 4,000 | fluorescence ratio F(max-min)/F0 at 10 µM | shares compounds with MrgX1 antagonist | AID 624115 | Fluo-4 calcium fluorescence (FDSS); stronger effect = higher value;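 active = calcium fluorescence ratio at least three times the spread of buffer wells, meaning a non-specific response in parental cells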
* = called active by the depositor; i = inactive; · = no result shown.

SMILES | MrgX1 allo act | MrgX1 ag | RGS4 act | MrgX1 antagonist | RGS4 block | MrgX1 ant reconf | HEK293 Ca flux | HEK293 Ca counter | HEK293 Ca cntr2
COc1ccc(C(=O)N2CCOC2CNC(=O)C(=O)NCc2ccc(F)cc2)cc1 (stereo unspecified) | i | i | i | -5.1* | i | i | i | i | i
O=C(CC12CC3CC(CC(C3)C1)C2)Nc1ccccc1N1CCOCC1 | i | i | i | i | i | · | · | · | ·
CCCC1C(C#N)=C(N)Oc2n[nH]c(C(C)(C)C)c21 (stereo unspecified) | i | i | i | -5.1* | i | i | i | i | i
CCOC(=O)C1=C(CC)Nc2ccccc2N=C1NC(=O)Nc1ccc(Cl)c(Cl)c1 | i | i | i | -6.1* | i | 50%* | i | i | i
COc1cccc(C(=O)CC(C#N)c2ccc(F)cc2)c1 (stereo unspecified) | i | i | i | i | i | · | · | · | ·
CCOC(=O)C1CCN(S(=O)(=O)c2ccc3[nH]c(=O)ccc3c2)CC1 | i | i | i | -4.7* | i | i | i | i | i
O=C(NCCc1ccccc1)c1ccc(-c2ccccc2Cl)o1 | i | i | i | -4.6* | i | i | i | i | i
COc1cc(-c2nnc(-c3ccccc3)o2)cc(OC)c1OC | i | i | i | -4.9* | i | i | i | i | i
Cn1nc(N)c2c(-c3ccc(Cl)cc3)c(C#N)c(N)nc21 | i | i | i | -4.7* | i | i | i | i | i
O=C(NC1CCCN(c2ccc(C(F)(F)F)cn2)C1)c1cc(Cl)ccc1F (stereo unspecified) | i | i | i | -6.6* | i | i | i | i | i
COC(=O)c1ccccc1NC(=O)c1cc2sccc2n1C | i | i | i | -7.3* | i | 85%* | i | i | i
CCCn1c(=O)n(C)c(=O)c2c(SC(C)C(=O)NCC3CCCO3)nc(CC(C)C)nc21 (stereo unspecified) | i | i | i | i | i | · | · | · | ·
Cc1noc(C)c1C(=O)NCCCN1CCCC1=O | i | i | i | -4.9* | i | 81%* | i | i | i
CCCOc1ccc(C(=O)N(CC(C)C)c2c(N)n(Cc3ccccc3)c(=O)[nH]c2=O)cc1 | i | i | i | i | i | · | · | · | ·
CCC1CCCCN1CCCNC(=O)c1cn(CC)c2ccc(S(=O)(=O)N(C)C3CCCCC3)cc2c1=O (stereo unspecified) | i | i | i | i | i | · | · | · | ·
Cc1cccc2cc(CN(CC3CCCO3)C(=O)c3ccco3)c(=O)[nH]c12 (stereo unspecified) | i | i | i | -8.3* | i | i | i | i | i
COC(=O)CS(=O)(=O)c1cc(Br)cc2c1N(C(C)=O)CC2 | i | i | i | -5.4* | i | i | i | i | 65*
O=C(Nc1ccncc1)c1cc(-c2cccc(Br)c2)nc2ccccc12 | i | i | i | i | i | · | · | · | ·
COc1cccc(-c2nc(NC3CCCC3)c3ccccc3n2)c1O | i | i | i | -5.1* | i | 74%* | i | i | i
FC(F)Oc1ccc(NC(=S)NCc2cccnc2)cc1 | i | i | i | -6.2* | i | 83%* | i | i | i
COc1ccc(-c2cc(-c3ccccc3)nc(-c3ccc4c(c3)NC(=O)CO4)c2)cc1 | i | i | i | -5.9* | i | i | i | i | i
CCC(CO)n1c(=S)[nH]c2cc(OC)c(OC)cc2c1=O (stereo unspecified) | i | i | i | -4.6* | i | i | i | i | i
CC1CCC2(CC1)NC(=O)N(CC(=O)Nc1ccc(N3CCOCC3)cc1)C2=O (stereo unspecified) | i | i | i | -4.7* | i | 84%* | i | i | i
CCC(C)NC(=O)C1c2ccccc2C(=O)N(c2ccc(OC)cc2)C1c1ccc(OC)cc1 (stereo unspecified) | i | i | i | -6.5* | i | i | i | i | i
CC12CN(C(=O)c3ccccc3Br)CC(C)(CN(C(=O)c3ccccc3Br)C1)C2=O | i | i | i | i | i | · | · | · | ·
SMILES | MrgX1 allo act | MrgX1 ag | RGS4 act | MrgX1 antagonist | RGS4 block | MrgX1 ant reconf | HEK293 Ca flux | HEK293 Ca counter | HEK293 Ca cntr2
CC1CCN(Cc2cc(=O)oc3ccc4ccccc4c23)CC1 | i | i | i | i | i | · | · | · | ·
COC(=O)c1[nH]c2ccc(C)cc2c1NS(=O)(=O)c1ccc(F)c(C)c1 | i | i | i | -6.8* | i | i | i | i | i
CC1CCCCN1CC(=O)Nc1ccc(N2CCCCCC2)cc1 (stereo unspecified) | i | i | i | i | i | · | · | · | ·
CCOC(=O)C1CCN(C(=O)Cn2c(=O)oc3cc(S(=O)(=O)N4CCCC4)ccc32)CC1 | i | i | i | -5.1* | i | i | i | i | i
CC1CN(C(=S)Nc2ccc(SC(F)F)cc2)CC(C)O1 (stereo unspecified) | i | i | i | i | i | · | · | · | ·
CC(C)c1cc2c(c(O)c1O)[C@@]13CCCC(C)(C)C1CC2OC3=O (stereo partly specified) | i | i | i | -4.5* | i | 76%* | i | i | i
COc1ccccc1NC(=O)CSc1nc(N)cc(N)n1 | i | i | i | -5.5* | i | i | i | i | i
COc1cc(NC(=O)c2cccs2)c(C(=O)OCC(=O)NC(=O)NC(C)(C)C)cc1OC | i | i | i | -4.6* | i | 81%* | i | i | i
c1ccc(OCCOCCN2CCN(C(c3ccccc3)c3ccccc3)CC2)cc1 | i | i | i | i | i | · | · | · | ·
O=C(CCC(=O)N1CCOc2ccccc21)NCc1cccnc1 | i | i | i | i | i | · | · | · | ·
CCOC(=O)Cc1csc(NC(=S)NC(=O)c2ccc([N+](=O)[O-])cc2)n1 | i | i | i | i | i | · | · | · | ·
COc1ccc(-n2c(CNC(=O)c3cccs3)n[nH]c2=S)cc1 | i | i | i | -4.8* | i | i | i | i | i
CCCCn1c(N)c(N(CC(C)C)C(=O)CCCn2c(=O)oc3ccccc32)c(=O)[nH]c1=O | i | i | i | i | i | · | · | · | ·
COc1cc(C(C)=O)ccc1Oc1cc(NN2CCCCC2)c([N+](=O)[O-])cc1[N+](=O)[O-] | i | i | i | i | i | · | · | · | ·
